The values that follow come from ChEMBL document CHEMBL1124551, “Nucleic acid related compounds. 57. Synthesis, x-ray crystal structure, lipophilic partition properties, and antiretroviral activities of anomeric 3'-azido-2',3'-dideoxy-2,6-diaminopurine ribosides” (J Med Chem, 1989).

Where only a bound is given, the exact number is not on record here.

Test [1] concerns MT4. Put plainly: Cytotoxic dose required to reduce MT-4 cell viability by 50%.
Test [2] relates to MT4. Put plainly: Effective dose required to inhibit HIV-induced cytopathogenicity in human MT-4 cells. Format: functional. Conditions: read-out: ED50 (the source's name). A digest of the protocol: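 After 5 days at 37 °C, viable cells counted by trypan blue exclusion in a hemacytometer. ED₅₀ is the dose giving 50% protection against HIV-induced cytopathogenicity.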
In general terms: Cytopathic effects are the visible damage that an infection or toxin causes in cultured cells.

The nature of test [3]: Effective dose required to inhibit MSV-induced transformation in murine C3H cells. Conditions: Mus musculus, read-out: ED50 (the source's name). Format: functional. A digest of the protocol: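 Confluent mouse embryo C3H monolayers were infected with 80 focus-forming units of MSV for 90 min. Medium was then replaced with fresh medium holding graded compound concentrations. After 6 days at 37 °C, transformation was scored microscopically. ED₅₀ is the dose that inhibits transformation by 50%.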

The nature of test [4]: Ratio of CD50 and ED50 values against inhibition of HIV in MT-4 cells. In kind it is functional, MT4.
Test [5] can be described thus: Toxic dose required to cause an alteration of normal C3H cell morphology. Format: functional, Mus musculus. In a few lines: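 C3H cell cultures were exposed to graded compound concentrations and examined by microscope. TD is the dose that alters normal cell morphology.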

`[N-]=[N+]=N[C@@H]1C[C@H](N2C=NC3C(=O)N=C(N)N=C32)O[C@@H]1CO` (stereo not given in full): in the test on MT4 [1], the CD50 was found to be 165 µM. Moreover, the results for the EC50 (in the test on MT4 [2]; in test [3]) were 2.8 µM and 6.2 µM, respectively. In addition, the Ratio in test [4] worked out at 59. Besides, in test [5], the TD was greater than 400 µM.

In the test on MT4 [1], `Nc1nc(N)c2ncn([C@H]3CC[C@@H](CO)O3)c2n1` displayed a CD50 of 404 µM. In addition, the EC50 worked out at 3.5 µM in the test with MT4 [2] and 19 µM in test [3]. In addition, in test [4], the Ratio was determined as 115. The TD in test [5] was greater than 200 µM.
